{
  "source": "ChEMBL document CHEMBL3244396",
  "about": "“Synthesis and antileukemic activity of 5-substituted 2,3-dihydro-6,7-bis(hydroxymethyl)-1H-pyrrolizine diesters” (J Med Chem, 1977)",
  "key": {"[1]": {"tested_on": "P388", "test": "Antitumor activity against mouse P388 cells allografted in female CDF1 mouse assessed as change in body weight at 100 mg/kg, ip administered daily for 9 days as Klucel suspension starting 24 hrs after tumor inoculation", "assay_type": "functional", "details": "route intraperitoneal", "summary_of_the_method": "(§1)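 Ascitic fluid carrying P388 cells was inoculated ip. Compound was given ip in nine daily doses, starting 24 h after inoculation, in Klucel (hydroxypropylcellulose) suspension or in saline with Tween-80. Body-weight difference (treated minus control) was recorded on day 5. Survival was scored as %T/C of median survival time, and 30-day survival counted as cure.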"}, "[2]": {"tested_on": "P388", "test": "Antitumor activity against mouse P388 cells allografted in female CDF1 mouse assessed as change in body weight at 6.25 mg/kg, ip administered daily for 9 days as Klucel suspension starting 24 hrs after tumor inoculation", "assay_type": "functional", "details": "route intraperitoneal", "summary_of_the_method": "as §1"}, "[3]": {"tested_on": "Mus musculus", "test": "Toxicity in female CDF1 mouse allografted with mouse P388 cells assessed as animal survival at 3.13 mg/kg, ip administered daily for 9 days as Klucel suspension starting 24 hrs after tumor inoculation", "assay_type": "organism-based", "design": "dose 3.13 mg/kg, route intraperitoneal", "details": "in vivo", "summary_of_the_method": "(§2)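 P-388 leukemia ascitic fluid inoculated ip. Compound given ip as a suspension in Klucel (hydroxypropylcellulose), once daily for nine doses beginning 24 h post-inoculation. Acute toxicity assessed as toxicity-day survivors per group. Survival was followed up to 30 days, with 30-day survival counted as \"cure\". Follows NCI screening protocols.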"}, "[4]": {"test": "Cytotoxicity against human 9KB cells treated as ethanol solution", "assay_type": "functional", "details": "read-out: ED50 (the source's name)", "summary_of_the_method": "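Compound applied as an ethanol solution; activity read out as ED50 under the general screening protocol.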"}, "[5]": {"tested_on": "P388", "test": "Antitumor activity against mouse P388 cells allografted in female CDF1 mouse assessed as disease cures by measuring 30-days host survival at 3.13 mg/kg, ip administered daily for 9 days as Klucel suspension starting 24 hrs after tumor inoculation relative to control", "assay_type": "functional", "details": "route intraperitoneal", "summary_of_the_method": "(§3)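 P388 leukemia given as an ascitic fluid cell inoculum, ip, to mice of the strain and sex in each line. Nine daily ip doses were given in a Klucel (hydroxypropylcellulose) suspension, starting 24 h after inoculation. Read-out is median survival time as %T/C, with >125 taken as significant; a \"cure\" means 30-day survival.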"}, "[6]": {"tested_on": "P388", "test": "Antitumor activity against mouse P388 cells allografted in female CDF1 mouse assessed as disease cures by measuring 30-days host survival at 50 mg/kg, ip administered daily for 9 days as Klucel suspension starting 24 hrs after tumor inoculation relative to control", "assay_type": "functional", "details": "route intraperitoneal", "summary_of_the_method": "as §3"}, "[7]": {"tested_on": "P388", "test": "Antitumor activity against mouse P388 cells allografted in female CDF1 mouse assessed as change in body weight at 3.13 mg/kg, ip administered daily for 9 days as Klucel suspension starting 24 hrs after tumor inoculation", "assay_type": "functional", "details": "route intraperitoneal", "summary_of_the_method": "as §1"}, "[8]": {"tested_on": "Mus musculus", "test": "Toxicity in female BDF1 mouse allografted with mouse L1210 cells assessed as animal survival at 200 mg/kg, ip administered daily for 9 days as Klucel suspension starting 24 hrs after tumor inoculation measured on fifth day", "assay_type": "organism-based", "design": "dose 200 mg/kg, route intraperitoneal", "details": "in vivo", "summary_of_the_method": "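L1210 leukemia passaged as ascitic fluid and inoculated ip. Test agent given ip as a Klucel (hydroxypropylcellulose) suspension, nine daily doses starting 24 h after tumor inoculation. Acute toxicity read as toxicity-day survivors per group (out of 6), recorded on day 5. Animal weight difference T − C was also recorded. Follows NCI screening protocols.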"}, "[9]": {"tested_on": "P388", "test": "Antitumor activity against mouse P388 cells allografted in female CDF1 mouse assessed as change in body weight at 50 mg/kg, ip administered daily for 9 days as Klucel suspension starting 24 hrs after tumor inoculation", "assay_type": "functional", "details": "route intraperitoneal", "summary_of_the_method": "as §1"}, "[10]": {"tested_on": "P388", "test": "Antitumor activity against mouse P388 cells allografted in female CDF1 mouse assessed as change in body weight at 200 mg/kg, ip administered daily for 9 days as Klucel suspension starting 24 hrs after tumor inoculation", "assay_type": "functional", "details": "route intraperitoneal", "summary_of_the_method": "as §1"}, "[11]": {"tested_on": "Mus musculus", "test": "Toxicity in female BDF1 mouse allografted with mouse P388 cells assessed as animal survival at 25 mg/kg, ip administered daily for 9 days as Klucel suspension starting 24 hrs after tumor inoculation", "assay_type": "organism-based", "design": "dose 25 mg/kg, route intraperitoneal", "details": "in vivo", "summary_of_the_method": "as §2"}, "[12]": {"tested_on": "L1210", "test": "Antileukemic activity against mouse L1210 cells allografted in female BDF1 mouse assessed as change in body weight at 100 mg/kg, ip administered daily for 9 days as Klucel suspension starting 24 hrs after tumor inoculation", "assay_type": "functional", "details": "route intraperitoneal", "summary_of_the_method": "(§4)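 Ascitic fluid carrying L1210 cells was inoculated ip. Compound was given ip as a Klucel (hydroxypropylcellulose) suspension in nine daily doses, starting 24 h after inoculation. Body-weight difference (treated minus control) was recorded on day 5. Survival was scored as %T/C of mean survival time.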"}, "[13]": {"tested_on": "P388", "test": "Antitumor activity against mouse P388 cells allografted in female BDF1 mouse assessed as change in body weight at 12.5 mg/kg, ip administered daily for 9 days as Klucel suspension starting 24 hrs after tumor inoculation", "assay_type": "functional", "details": "route intraperitoneal", "summary_of_the_method": "as §1"}, "[14]": {"tested_on": "Mus musculus", "test": "Toxicity in female CDF1 mouse allografted with mouse P388 cells assessed as animal survival at 50 mg/kg, ip administered daily for 9 days as Klucel suspension starting 24 hrs after tumor inoculation", "assay_type": "organism-based", "design": "dose 50 mg/kg, route intraperitoneal", "details": "in vivo", "summary_of_the_method": "as §2"}, "[15]": {"tested_on": "L1210", "test": "Antileukemic activity against mouse L1210 cells allografted in female BDF1 mouse assessed as host mean survival time at 50 mg/kg, ip administered daily for 9 days as Klucel suspension starting 24 hrs after tumor inoculation relative to control", "assay_type": "functional", "details": "route intraperitoneal", "summary_of_the_method": "(§5)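 L1210 leukemia given as an ascitic fluid cell inoculum, ip, to mice of the strain and sex in each line. Test material was given ip for nine daily doses starting 24 h after inoculation, in a Klucel (hydroxypropylcellulose) suspension. Read-out is mean survival time as %T/C versus controls, with >125 taken as significant.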"}, "[16]": {"tested_on": "Mus musculus", "test": "Toxicity in female CDF1 mouse allografted with mouse P388 cells assessed as animal survival at 6.25 mg/kg, ip administered daily for 9 days as Klucel suspension starting 24 hrs after tumor inoculation", "assay_type": "organism-based", "design": "dose 6.25 mg/kg, route intraperitoneal", "details": "in vivo", "summary_of_the_method": "as §2"}, "[17]": {"tested_on": "P388", "test": "Antitumor activity against mouse P388 cells allografted in female BDF1 mouse assessed as disease cures by measuring 30-days host survival at 25 mg/kg, ip administered daily for 9 days as Klucel suspension starting 24 hrs after tumor inoculation relative to control", "assay_type": "functional", "details": "route intraperitoneal", "summary_of_the_method": "as §3"}, "[18]": {"tested_on": "Mus musculus", "test": "Toxicity in female BDF1 mouse allografted with mouse L1210 cells assessed as animal survival at 100 mg/kg, ip administered daily for 9 days as Klucel suspension starting 24 hrs after tumor inoculation measured on fifth day", "assay_type": "organism-based", "design": "dose 100 mg/kg, route intraperitoneal", "details": "in vivo", "summary_of_the_method": "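Female BDF1 mice bearing ip ascitic L1210 inoculum got nine daily ip doses in a Klucel suspension, starting 24 h after tumor inoculation. Toxicity was scored as toxicity-day survivors out of the group, recorded on the fifth day. Animal weight difference (T − C) was also tabulated.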"}, "[19]": {"tested_on": "L1210", "test": "Antileukemic activity against mouse L1210 cells allografted in female BDF1 mouse assessed as change in body weight at 200 mg/kg, ip administered daily for 9 days as Klucel suspension starting 24 hrs after tumor inoculation", "assay_type": "functional", "details": "route intraperitoneal", "summary_of_the_method": "as §4"}, "[20]": {"tested_on": "Mus musculus", "test": "Toxicity in female BDF1 mouse allografted with mouse P388 cells assessed as animal survival at 12.5 mg/kg, ip administered daily for 9 days as Klucel suspension starting 24 hrs after tumor inoculation", "assay_type": "organism-based", "design": "dose 12.5 mg/kg, route intraperitoneal", "details": "in vivo", "summary_of_the_method": "as §2"}, "[21]": {"tested_on": "L1210", "test": "Antileukemic activity against mouse L1210 cells allografted in female BDF1 mouse assessed as host mean survival time at 100 mg/kg, ip administered daily for 9 days as Klucel suspension starting 24 hrs after tumor inoculation relative to control", "assay_type": "functional", "details": "route intraperitoneal", "summary_of_the_method": "as §5"}, "[22]": {"tested_on": "P388", "test": "Antitumor activity against mouse P388 cells allografted in female BDF1 mouse assessed as disease cures by measuring 30-days host survival at 12.5 mg/kg, ip administered daily for 9 days as Klucel suspension starting 24 hrs after tumor inoculation relative to control", "assay_type": "functional", "details": "route intraperitoneal", "summary_of_the_method": "as §3"}, "[23]": {"tested_on": "P388", "test": "Antitumor activity against mouse P388 cells allografted in female BDF1 mouse assessed as change in body weight at 25 mg/kg, ip administered daily for 9 days as Klucel suspension starting 24 hrs after tumor inoculation", "assay_type": "functional", "details": "route intraperitoneal", "summary_of_the_method": "as §1"}, "[24]": {"tested_on": "P388", "test": "Antitumor activity against mouse P388 cells allografted in female CDF1 mouse assessed as disease cures by measuring 30-days host survival at 6.25 mg/kg, ip administered daily for 9 days as Klucel suspension starting 24 hrs after tumor inoculation relative to control", "assay_type": "functional", "details": "route intraperitoneal", "summary_of_the_method": "as §3"}, "[25]": {"tested_on": "L1210", "test": "Antileukemic activity against mouse L1210 cells allografted in female BDF1 mouse assessed as change in body weight at 50 mg/kg, ip administered daily for 9 days as Klucel suspension starting 24 hrs after tumor inoculation", "assay_type": "functional", "details": "route intraperitoneal", "summary_of_the_method": "as §4"}},
  "data": [
    {"compound": "CNC(=O)OCc1c(COC(=O)NC)c(-c2ccc(Cl)cc2)n2c1CCC2", "values": [
      {"measurement": "Activity", "setting": "[1]", "result": -0.9, "unit": "g"},
      {"measurement": "Activity", "setting": "[2]", "result": 0.2, "unit": "g"},
      {"measurement": "Activity", "setting": "[3]", "result": "Non-toxic"},
      {"measurement": "EC50", "setting": "[4]", "result": 2.3, "unit": "µg/mL"},
      {"measurement": "T/C", "setting": "[5]", "result": 127, "unit": "%"},
      {"measurement": "T/C", "setting": "[6]", "result": 104, "unit": "%"},
      {"measurement": "Activity", "setting": "[7]", "result": -0.6, "unit": "g"},
      {"measurement": "Activity", "setting": "[8]", "result": "Toxic"},
      {"measurement": "Activity", "setting": "[9]", "result": -2.5, "unit": "g"},
      {"measurement": "Activity", "setting": "[10]", "result": 0.5, "unit": "g"},
      {"measurement": "Activity", "setting": "[11]", "result": "Non-toxic"},
      {"measurement": "Activity", "setting": "[12]", "result": -3.8, "unit": "g"},
      {"measurement": "Activity", "setting": "[13]", "result": -0.2, "unit": "g"},
      {"measurement": "Activity", "setting": "[14]", "result": "Non-toxic"},
      {"measurement": "T/C", "setting": "[15]", "result": 112, "unit": "%"},
      {"measurement": "Activity", "setting": "[16]", "result": "Non-toxic"},
      {"measurement": "T/C", "setting": "[17]", "result": 135, "unit": "%"},
      {"measurement": "Activity", "setting": "[18]", "result": "Non-toxic"},
      {"measurement": "Activity", "setting": "[19]", "result": -2.8, "unit": "g"},
      {"measurement": "Activity", "setting": "[20]", "result": "Non-toxic"},
      {"measurement": "T/C", "setting": "[21]", "result": 107, "unit": "%"},
      {"measurement": "T/C", "setting": "[22]", "result": 129, "unit": "%"},
      {"measurement": "Activity", "setting": "[23]", "result": -0.8, "unit": "g"},
      {"measurement": "T/C", "setting": "[24]", "result": 150, "unit": "%"},
      {"measurement": "Activity", "setting": "[25]", "result": -2.6, "unit": "g"}
    ]}
  ]
}
